# Published values pooled from the literature.
# Each line is one published result; the experiments were not run side by side.
# Cell line: HEK293
# Read-out: cell growth or viability
SMILES,assay,conditions,quantity,value
O=C(N/N=C/c1ccc([N+](=O)[O-])o1)c1cn(Cc2ccccc2)c2ccc([N+](=O)[O-])cc2c1=O,resazurin,48 h,CC50,> 20 µM
O=C(Nc1cccc([N+](=O)[O-])c1)c1ccccc1,resazurin,48 h,CC50,> 20 µM
COC1=CC2=[N+](C)CCc3c[nH]c(c32)C1=O,MTT,72 h,CC50,12.5 µM
O=C(Nc1cccc([N+](=O)[O-])c1)c1ccc(C(F)(F)F)cc1,resazurin,48 h,CC50,> 20 µM
Cn1cc2c3c1C(=O)C(NCCc1ccc(O)cc1)=CC3=NCC2,MTT,72 h,CC50,2.5 µM
O=C(Nc1ccc(Cl)c(Cl)c1)c1cccc(C(F)(F)F)c1,resazurin,48 h,CC50,10.1 µM
Cn1cc2c3c1C(=O)C(NCCc1ccc(O)cc1)=CC3=[N+](C)CC2,MTT,72 h,CC50,0.23 µM
CC(C)C[C@H](NC(=O)[C@H](Cc1ccccc1)NC(=O)c1cnccn1)B(O)O,resazurin,48 h,CC50,0.008 µM
COC(CNC1=CC2=NCCc3c[nH]c(c32)C1=O)c1c[nH]c2ccccc12 (stereo not drawn),MTT,72 h,CC50,4 µM
O=C(Nc1ccc([N+](=O)[O-])cc1)c1ccc(F)cc1,resazurin,48 h,CC50,> 20 µM
COc1ccc2c(c1)c(=O)c(C(=O)NN)cn2Cc1ccc(C)cc1,resazurin,48 h,CC50,> 20 µM
O=C(Nc1ccc(C(F)(F)F)nn1)c1cccc(C(F)(F)F)c1,resazurin,48 h,CC50,> 20 µM
O=C1c2[nH]cc3c2C(=NCC3)c2c(-c3ccc(O)cc3)c[nH]c21,MTT,72 h,CC50,0.2 µM
NNC(=O)c1cn(Cc2ccccc2)c2ccc(Oc3ccccc3)cc2c1=O,resazurin,48 h,CC50,> 20 µM
CCCc1cc(=O)oc2cc(OCc3cc(=O)c(O)co3)ccc12,CCK-8,"36 µM, 24 h",viability,94%
